Source: PubChem BioAssay AID743247 (Broad Institute, 2014)
About 300 (0.086%) of roughly 350,000 compounds were called active. The entries come from a sample that favours actives as a whole. Unmarked numbers belong to inactive results.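 The calls were made as follows: active = mean inhibition across replicates of 30% or more, regardless of how many single replicates reach that level; inconclusive = mean under 30% yet at least half of replicates reach 30%; inactive = the rest.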

assay: inhibitors of fibronectin matrix deposition, primary screen, AH1F cells, Alexa488-fibronectin fluorescence, plate reader (AID 743247); settings: AH1F fibroblasts, overnight, at 12.6 µM, active compounds read high;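 also: positive control wells lacked labelled fibronectin entirely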
Outline: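 test system = AH1F fibroblasts assembling fluorescent fibronectin matrix | quantity = 10000 AH1F cells per well | buffer or medium = DMEM plus 2% serum, read in PBS | doses = single dose, pinned | incubation = 1 h cell attachment, overnight exposure to compound and label | detection = fluorescence at 485 nm excitation, 525 nm emission | read-out basis = inhibition from reduced deposited-fibronectin fluorescence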

SMILES | inhibition
O=C(C[C@@H]1CC[C@@H]2[C@H](COC[C@@H](O)CN2C(=O)c2ccccc2F)O1)N1CCOCC1 | -11.5%
Cc1cccc(-n2ncc3c(=O)[nH]c(SCC(=O)Nc4cc(C)on4)nc32)c1 | -0.734%
CS(=O)(=O)N1C[C@@H]2C(c3ccccc3)[C@H](C1)N2CC(F)(F)F (some centres not stated) | -13.1%
CC(=O)c1ccc(Nc2nc(C(N)c3ccccc3)cs2)cc1 (configuration not stated) | 30.3% (active)
CNC[C@H]1Oc2ncccc2C(=O)N(C)C[C@@H]1C | 3.59%
CO[C@H]1CN(C)C(=O)c2ccc(NC(=O)Nc3ccccc3)cc2OC[C@@H](C)N(C(=O)CC2CC2)C[C@@H]1C | -8.75%
CC(=O)N(C)C[C@@H]1Oc2ccc(NC(=O)NC(C)C)cc2C(=O)N(C)C[C@H]1C | 0.044%
O=C(C[C@H]1C[C@H]2c3cc(NC(=O)NC4CCCC4)ccc3O[C@H]2[C@@H](CO)O1)NCc1ccc(-c2ccccc2)cc1 | -25.6%
Cc1ccc(S(=O)(=O)Nc2ccc3c(c2)C(=O)N([C@@H](C)CO)C[C@@H](C)[C@@H](CN(C)Cc2ccc(C(F)(F)F)cc2)OCCCC[C@@H](C)O3)cc1 | 7.11%
CC(=O)Nc1cccc2c1O[C@@H](CN(C)C(C)=O)[C@@H](C)CN(C)C2=O | -3.62%
COc1ccc(S(=O)(=O)N2C[C@H](O)COC[C@@H]3O[C@H](CC(=O)NCCN4CCCCC4)CC[C@H]32)cc1 | 4.18%
COc1ccc([C@@H]2C/C=C\C[C@@H](c3ccc4c(c3)OCO4)NC(=O)CCC(=O)N2)c(OC)c1 | 8.56%
CC(C)NC(=O)N(C)C[C@H]1Oc2ccc(N(C)C)cc2CC(=O)N(C)C[C@@H]1C | -2.09%
COc1cccc(-c2cnc3c(c2)C(=O)N([C@@H](C)CO)C[C@@H](C)[C@@H](CN(C)Cc2ccc(C(=O)O)cc2)O3)c1 | -19.8%
COc1ccc(S(=O)(=O)Nc2ccc3c(c2)C(=O)N(C)C[C@@H](OC)[C@H](C)CN(C(=O)NC(C)C)[C@H](C)CO3)cc1 | 6.84%
COc1ccccc1NC(=O)N[C@H]1C=C[C@@H](CC(=O)N[C@@H](C)c2ccccc2)O[C@@H]1CO | -15.6%
COc1ccc2c3c(n(C)c2c1)[C@H](CO)N(C(=O)c1ccncc1)CC31CCN(CC2CC2)CC1 | -1.91%
CCc1nc2c(OCCOc3ccccc3)cccn2c1N(C)C(=O)c1ccccc1F | -0.297%
CC(=O)N1[C@H](CNC(=O)CN(C)C)[C@H](c2ccc(C3=CCCC3)cc2)[C@@H]1CO | 13.6%
C[C@H](CO)N1C[C@H](C)[C@@H](CN(C)C(=O)Cc2ccccn2)Oc2cc(-c3cccc(C(=O)N(C)C)c3)ccc2S1(=O)=O | 3.4%
CC(C)NC(=O)N[C@@H]1C=C[C@@H](CC(=O)N2CCCCC2)O[C@@H]1CO | -8.74%

SMILES | inhibition
CC(=O)N1[C@H](CO)[C@H](c2ccccc2)[C@H]1CN(C(=O)c1ccccc1F)C(C)C | -2.39%
CC(C)NC(=O)N(C)C[C@H]1Oc2ccc(N)cc2CC(=O)N(C)C[C@H]1C | 3.3%
O=C(C[C@@H]1CC[C@@H](NC(=O)Nc2ccc(F)cc2)[C@H](CO)O1)NCCN1CCCC1 | 0.829%
CCCNC(=O)C[C@H]1CC[C@@H]2[C@H](COc3ccc(NC(=O)c4ccc(OC)cc4)cc3C(=O)N2C)O1 | 10.3%
COCC(=O)N1CC2(CN(S(C)(=O)=O)C2)c2c(n(C)c3cc(OC)ccc23)[C@@H]1CO | -4.29%
CN1C(=O)c2cc(NC(=O)Cc3ccccc3)ccc2OC[C@H]2O[C@H](CC(=O)NCc3ccc(Cl)cc3)CC[C@H]21 | 1.06%
C[C@@H]1CCCCO[C@H](CN(C)C(=O)c2ccccc2)[C@@H](C)CN([C@H](C)CO)C(=O)c2cc(NC(=O)c3ccccc3)ccc2O1 | 7%
CC[C@@H]1CC=CC[C@H](C)Oc2ccccc2C(=O)N(C)[C@H](Cc2ccccc2)C(=O)N1 (mixture of isomers) | -1.05%
CC(C)NC(=O)Nc1ccc2c(c1)CC(=O)N(C)C[C@@H](C)[C@@H](CN(C)C(=O)OC(C)(C)C)O2 | -1.15%
O=C1CCC(=O)N[C@H](c2ccccc2)C/C=C\CCN1 | -1.16%
C[C@@H]1CN([C@@H](C)CO)C(=O)c2c(c3ccccc3n2C)-c2ccccc2CO[C@H]1CN(C)C(=O)N[C@H](C)c1ccccc1 | -3.56%
CCCNC(=O)Nc1ccc2c(c1)C(=O)N(C)C[C@@H](OC)[C@@H](C)CN(Cc1ccccn1)[C@@H](C)CO2 | 0.86%
COCC(=O)Nc1ccc2c(c1)OC[C@H](C)N(C)C[C@H](C)[C@@H](OC)CN(C)C2=O | -14.1%
CCCC(=O)Nc1ccc2c(c1)OC[C@H](C)N(C(=O)CC)C[C@H](C)[C@@H](OC)CN(C)C2=O | -4.46%
CN(C)C(=O)c1ccc(-c2ccc([C@H]3[C@H](CO)N4C(=O)CN(C(=O)C5CCCC5)C[C@@H]34)cc2)cc1 | 0.201%
N#C[C@H]1[C@H](c2ccccc2-c2ccc(F)cc2)[C@H](CO)N1C(=O)Cc1ccncc1 | -14.3%
C[C@@H]1COCc2cnnn2CC[C@H](Cc2ccccc2)C(=O)N1 | -8.72%
C[C@H]1CN([C@@H](C)CO)C(=O)c2c(c3ccccc3n2C)-c2ccccc2CO[C@@H]1CN(C)CC1CCCCC1 | -4.72%
O=C(c1cccnc1)N1C[C@H]2[C@@H](c3ccccc31)[C@H](CO)N2C(=O)C1CC1 | 7.1%
C[C@H](CO)N1C[C@H](C)[C@@H](CN(C)S(C)(=O)=O)Oc2cc(C#CC3CC3)ccc2S1(=O)=O | 5.58%
O=C(C1CCOCC1)N1CC(=O)N2[C@H](CO)[C@@H](c3ccc(C#CC4CCCC4)cc3)[C@H]2C1 | -4.97%
